This is one part of a sample in which hits are shown more often than they occur.
INS promoter act: TRM-6 insulin promoter activation. AID 1296. activation, % at 2 µM. actives 0.81% (n = 130,000). TRM-6 cells (human fetal islet line), insulin promoter eGFP reporter, imaging; plate-scaled: unstimulated 0, stimulated control 100;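 active = activation at 2 µM above a set limit, confirmed on inspection of the cell images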;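 note: share of cells whose green reporter signal exceeds an intensity cutoff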
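Test system: TRM-6 insulin promoter–eGFP reporter cells / Quantity: 1,000 cells per well / Reagent: tamoxifen inducer, 0.75 µM, in seeding medium / Compound dosing: 2 µM final, single concentration / Schedule: overnight tamoxifen, then two-day compound incubation at 37 °C / Measured by: automated fluorescence imaging of paraformaldehyde-fixed, Hoechst-counterstained cells, green channel / Read-out: percent activation from GFP-positive cell fraction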
* marks the source's active call; other numbers are inactive results; [ ] = another dose, or the depositor's remark.

SMILES | INS promoter act
Cc1ccc(S(=O)(=O)N2CCN(C(=O)CN3CCCCC3)C2C(C)C)cc1 (centres undefined) | 6
CCCCCC(=O)NNC1=NCC(Cc2cccc(Cl)c2)S1 (centres undefined) | 9
O=C(CCn1c(=O)[nH]c2ccsc2c1=O)NCc1ccc(F)cc1 | 0
O=S1(=O)CC(O)C(N2CCCCC2)C1 (centres undefined) | 155
CC1CCN(CC(O)COC2CC(C)CCC2C(C)C)CC1 (centres undefined) | 543*
CCOC(=O)c1c(NC(=O)Cc2cccs2)sc(C(=O)NC2CCCC2)c1C | 3
COc1ccc(-[n+]2c(C)cc(/C=C3\Sc4ccccc4N3C)cc2C)cc1 | 400*
CC(=O)Nc1ccc(NC(=O)CCSCCc2ccccn2)cc1 | 6
CCOC(=O)N1CCN(C(=O)COc2ccc(S(=O)(=O)NC3CCCCC3)cc2C)CC1 | 123
O=C1C2C3C=CC(C2C(=O)N1CCCO)C1C2C(=O)N(CCCO)C(=O)C2C31 (centres undefined) | -3
O=C(N/C(=C/c1cccs1)C(=O)N1CCCCCC1)c1ccccc1 | 252
CCc1ccc(NC(=O)N(CCN2CCOCC2)Cc2ccc3c(c2)CCCN3CC)cc1 | -8
Cc1cc(Br)c(NC(=O)CCl)c(Br)c1 | 3
CC(C)(C)C(=O)Nc1nc(C2CCCN2S(=O)(=O)c2ccc(Cl)cc2)cs1 (centres undefined) | -3
CC1CCCCC1NC(=S)NC(=O)c1ccccc1Br (centres undefined) | 0
COc1ccc(/C=C2\SC(=O)NC2=S)cc1OC | 9
CCOc1cccc(C(=O)NC(=S)NCc2cccnc2)c1 | -7
S=c1[nH]nc(-c2ccco2)n1Cc1ccccc1 | 407*
O=C(CN1CCCc2ccccc21)NCc1ccccc1Cl | 9
COc1ccc(S(=O)(=O)N2CCC(C(=O)N3CCCCC3)CC2)cc1Cl | 157
CC[n+]1c(/C=C/N(C)c2ccccc2)oc2ccc(F)cc21 | 6
COc1ccc(CCNC(=S)N2CCC(Cc3ccccc3)CC2)cc1OC | -5
CCOC(=O)N1CCN(CC(O)COc2ccc(C)cc2C(C)(C)C)CC1 (centres undefined) | -7
CCc1nnc(NS(=O)(=O)c2ccc(NC(=O)/C=C/c3ccc(F)cc3)cc2)s1 | 275*
O=C(NCCCn1ccnc1)c1cccc(S(=O)(=O)Nc2ccccc2F)c1 | -9
SMILES | INS promoter act
Cc1ccc(S(=O)(=O)N(C)C)cc1NC(=O)c1cncc(Br)c1 | -3
COCCNC(=O)C1CC(=O)N(c2ccc(OC)cc2)C1c1ccc(OC)cc1 (centres undefined) | -7
Cc1ccc(S(=O)(=O)NNC(=O)c2sc3nc(C)cc(C)c3c2-n2cccc2)cc1 | 4
O=C1/C(=C/c2ccco2)CCc2ccccc21 | 0
CS(=O)(=O)N(CC(=O)NC1CCCC1)Cc1ccc(Cl)cc1 | -3
Cc1c(NC(=O)C(C)OC(=O)c2ccc([N+](=O)[O-])s2)c(=O)n(-c2ccccc2)n1C (centres undefined) | 136
O=C(NCCc1ccc(Cl)cc1)/C(=C/c1cccnc1)NC(=O)c1ccccc1 | 5
O=C(NC1CCCC1)C(c1ccccc1)N(Cc1ccc2c(c1)OCO2)C(=O)Cc1cccs1 (centres undefined) | 246
COc1ccc(NC(=O)OC(C)C)cc1 | -9
CC[n+]1c(/C=C/Nc2ccccc2)oc2ccc(OC)cc21 | 456*
COc1ccc(-c2c(C#N)c(N)nc3c2CCCC3)cc1OC | 256
CCS(=O)CCSc1nc2ccccc2s1 (centres undefined) | 3
CC(Sc1nnc(NC2CCCCC2)s1)C(=O)Nc1ccc2c(c1)C(=O)c1ccccc1C2=O (centres undefined) | -8
O=[N+]([O-])c1ccc(/C=C/C2=NN(c3ccccc3)C(c3ccco3)C2)cc1 (centres undefined) | 285*[fluoresces]
COc1cc2c(cc1OC)C1=C(C#N)CC/C(=N\S(=O)(=O)c3cccc(Cl)c3)N1CC2 | 87*
CC(=O)C1=C(O)C(=O)N(CCCn2ccnc2)C1c1ccc(Br)cc1 (centres undefined) | 347*
O=C1C(=Cc2cccs2)C(=O)c2ccccc21 | -7
CCc1cc(C(=O)N=Nc2c(O)[nH]c3c(Br)cc(Br)cc23)c2ccccc2n1 | -7
CC(SCc1cn2cc(Cl)ccc2n1)C(=O)O (centres undefined) | -9
CCOC(=O)c1c(N2C(=O)Nc3cc(Cl)c(Cl)cc3N2O)sc2c1CCCCC2 | 8
COc1ccc(NC(=O)CCc2nc3ccccc3[nH]2)cc1 | 0
CCCC(=O)NCn1nnc(-c2ccc(Cl)cc2)n1 | 488*[fluoresces]
Nc1nc(N)nc(COc2ccccc2)n1 | -8
Cc1ccc(C(=O)NC(=C(Cl)Cl)S(=O)(=O)c2ccc(Cl)cc2)cc1 | 129
CCC(C(=O)NCc1cccnc1)c1ccccc1 (centres undefined) | 440*
SMILES | INS promoter act
Cc1ccc(-c2nnn(CC(=O)N(CC(=O)NC(C)C)c3cnc4ccccc4c3)n2)o1 | -71
CC(=O)/C(=C/c1ccc(N(C)C)cc1)C(=O)c1ccccc1 | 6
CCOC(=O)c1cc2ccccc2n1CCN(CC)CC | 78*
O=C1c2cccnc2C(O)N1Cc1ccc(F)cc1 (centres undefined) | 6
CC1OC(Oc2ccc3ccc(=O)oc3c2-c2c(O)ccc3cc(Oc4ccc5ccc(=O)oc5c4)c(=O)oc23)C(O)C(O)C1O (centres undefined) | 0
O=C(Cc1c(F)cccc1Cl)N1CCCC1 | 557*
CSc1ccc(CNc2ccc(C)c(C)c2)cc1 | 0

Screens: PubChem, Columbia University Molecular Screening Center
